Drawing on ChEMBL document CHEMBL1127381, “Synthesis and 5-lipoxygenase inhibitory activities of some novel 2-substituted 5-benzofuran hydroxamic acids” (J Med Chem, 1994), this text covers ED50, IC50 and inhibition for 22 molecules.

Assay [1] deals with T1, Polyunsaturated fatty acid 5-lipoxygenase (Mus musculus) (UniProt P48999).
T1 sequence (whole entry): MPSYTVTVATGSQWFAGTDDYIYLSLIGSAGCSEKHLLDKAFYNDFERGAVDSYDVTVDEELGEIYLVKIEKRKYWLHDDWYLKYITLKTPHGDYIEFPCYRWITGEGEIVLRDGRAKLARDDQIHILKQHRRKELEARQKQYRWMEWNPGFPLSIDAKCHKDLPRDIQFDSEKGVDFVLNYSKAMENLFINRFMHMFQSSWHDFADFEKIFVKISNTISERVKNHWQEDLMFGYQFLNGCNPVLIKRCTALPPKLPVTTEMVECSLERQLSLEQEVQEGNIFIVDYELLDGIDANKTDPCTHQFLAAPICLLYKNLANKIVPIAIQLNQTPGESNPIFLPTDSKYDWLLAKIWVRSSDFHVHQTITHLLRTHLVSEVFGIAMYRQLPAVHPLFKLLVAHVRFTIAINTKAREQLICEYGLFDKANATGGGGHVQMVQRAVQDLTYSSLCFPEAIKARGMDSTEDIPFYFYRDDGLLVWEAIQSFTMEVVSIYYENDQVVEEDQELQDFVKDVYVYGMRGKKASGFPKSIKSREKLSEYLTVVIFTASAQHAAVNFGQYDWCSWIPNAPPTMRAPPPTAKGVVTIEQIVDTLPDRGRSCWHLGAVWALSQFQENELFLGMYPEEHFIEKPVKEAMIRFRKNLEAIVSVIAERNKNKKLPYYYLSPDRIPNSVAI
Put plainly: In vivo inhibition of 5-lipoxygenase (LTC4) in the mouse zymosan peritonitis assay at an oral dose of 30 mg/Kg. The format is functional, organism-based. In short, it runs like this: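 Male CD-1 mice (18–25 g) given compound orally in PEG 200. Zymosan-A (3 mg in 0.9% saline) injected ip 1 h later. Mice killed 15 min after zymosan; peritoneum lavaged with 10 μM indomethacin. Fluid extracted in cold 95% ethanol and dried. LTC4 measured by [3H]RIA on 1:20 dilution. Values are mean percent inhibition per animal ± SEM.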

For assay [2], the target named is T2, Polyunsaturated fatty acid 5-lipoxygenase (Rattus norvegicus, UniProt P12527).
T2 sequence (P12527 whole entry): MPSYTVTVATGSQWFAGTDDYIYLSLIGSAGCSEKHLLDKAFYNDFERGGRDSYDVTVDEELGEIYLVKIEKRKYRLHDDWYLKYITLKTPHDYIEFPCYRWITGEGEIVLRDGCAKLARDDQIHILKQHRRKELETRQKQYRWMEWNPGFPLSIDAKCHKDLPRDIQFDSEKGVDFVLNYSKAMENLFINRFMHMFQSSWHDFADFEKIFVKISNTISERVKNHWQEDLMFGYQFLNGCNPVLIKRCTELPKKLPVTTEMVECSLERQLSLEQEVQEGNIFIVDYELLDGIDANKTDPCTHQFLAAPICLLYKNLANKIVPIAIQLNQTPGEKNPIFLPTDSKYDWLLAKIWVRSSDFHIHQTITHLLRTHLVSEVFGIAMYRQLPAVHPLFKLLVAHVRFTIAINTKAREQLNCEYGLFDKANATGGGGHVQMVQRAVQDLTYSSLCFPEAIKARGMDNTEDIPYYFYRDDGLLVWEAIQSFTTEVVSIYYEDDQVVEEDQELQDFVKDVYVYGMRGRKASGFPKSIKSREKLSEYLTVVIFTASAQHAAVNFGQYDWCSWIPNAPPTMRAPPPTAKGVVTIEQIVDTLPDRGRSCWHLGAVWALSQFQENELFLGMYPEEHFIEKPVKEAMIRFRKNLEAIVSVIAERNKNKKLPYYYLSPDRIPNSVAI
The assay is described as follows: In vitro inhibition of 5-lipoxygenase (5-HETE) derived from the 9000xg supernatant of RBL broken cell assay. It counts as cell-based. In short, it runs like this: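 RBL-1 cells grown in suspension, washed, suspended at 5 × 10^7 cells/mL in NaHPO4/CaCl2 buffer, homogenized at 0 °C, spun 9000g for 50 min. Supernatant preincubated with compound 5 min at 37 °C, then [14C]arachidonic acid added and incubated 20 min at 37 °C. Reaction stopped with 2 N formic acid. 5-HETE formation measured radiometrically.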

On to `COc1cc(-c2cc3cc(C(C)N(O)C(N)=O)ccc3o2)cc(OC)c1OC` (configuration not stated), for which the ED50 in assay [1] stood at 17.5 mg/kg. Moreover, the IC50 in assay [2] is 50 nM. `COC(=O)CCCC(=O)N(O)C(C)c1ccc2oc(-c3cc(OC)c(OC)c(OC)c3)cc2c1` (configuration not stated) registered an inhibition in assay [1] of 42.1%. In assay [2], inhibition was half-maximal at 40 nM (IC50). With `CC(c1ccc2oc(-c3ccccc3)cc2c1)N(O)C(=O)c1cccs1` (configuration not stated), the inhibition in assay [1] is 29.1%. The same molecule registered an IC50 in assay [2] of 250 nM. Consider `CC(c1ccc2oc(-c3ccccc3)cc2c1)N(O)C(=O)c1ccccc1` (configuration not stated), for which the inhibition in assay [1] worked out at 46.2%. `COc1cc(-c2cc3cc(C(C)N(O)C(C)=O)ccc3o2)cc(OC)c1OC` (configuration not stated): the inhibition in assay [1] amounted to 42.1%. In assay [2], the IC50 came out at 310 nM.

Consider `COC(=O)CCCC(=O)N(O)C(C)c1ccc2oc(-c3ccccc3)cc2c1` (configuration not stated), for which the half-inhibitory concentration (IC50) in assay [2] stood at 60 nM. That is a double-digit nanomolar value. Turning to `COc1ccc2cc(-c3cc4cc(C(C)N(O)C(C)=O)ccc4o3)ccc2c1` (configuration not stated), in assay [1], the inhibition amounted to 25.6%. The molecule further had a half-maximal inhibitory concentration (IC50) in assay [2] of 120 nM. In the case of `CC(c1ccc2oc(-c3ccccc3)cc2c1)N(O)C(N)=O` (configuration not stated), in assay [1], the 50% effective dose (ED50) amounted to 10.3 mg/kg. The molecule further returned a half-inhibitory concentration (IC50) in assay [2] of 410 nM. Molecule `CC(c1ccc2oc(-c3ccccc3)cc2c1)N(O)C(=O)CO` (configuration not stated) showed an ED50 in assay [1] of 27.5 mg/kg. Also, the IC50 in assay [2] stood at 700 nM. For the molecule `CCCCc1cc2cc(C(C)N(O)C(=O)CCCC(=O)OC)ccc2o1` (configuration not stated), in assay [1], the inhibition was 28.6%. In assay [2], this molecule showed an IC50 of 50 nM. The molecule `CC(=O)N(O)C(C)c1ccc2oc(-c3ccccc3)cc2c1` (configuration not stated) yielded an ED50 in assay [1] of 22.1 mg/kg. The same molecule registered a half-inhibitory concentration (IC50) in assay [2] of 490 nM.

In turn, `CC(=O)N(O)C(C)c1ccc(OCCc2ccccc2)cc1` (configuration not stated) registered an IC50 in assay [2] of 410 nM. `CCOC(=O)CCC(=O)N(O)C(C)c1ccc2oc(-c3ccccc3)cc2c1` (configuration not stated) returned a half-maximal inhibitory concentration (IC50) in assay [2] of 50 nM. This IC50 lies about 8.2-fold lower than the previous one. Regarding `CCCCCCCCCCc1cc2cc(C(C)N(O)C(C)=O)ccc2o1` (configuration not stated), the inhibition in assay [1] stood at 19.5%. In assay [2], this molecule registered an IC50 of 410 nM.

The molecule `COc1ccc(C(=O)N(O)C(C)c2ccc3oc(-c4ccccc4)cc3c2)cc1OC` (configuration not stated) displayed a concentration for half-maximal inhibition (IC50) in assay [2] of 200 nM. For the molecule `COCC(=O)N(O)C(C)c1ccc2oc(-c3ccccc3)cc2c1` (configuration not stated), the median effective dose (ED50) in assay [1] came to 18.6 mg/kg. The molecule further returned a half-inhibitory concentration (IC50) in assay [2] of 160 nM. As for `CC(c1ccc2oc(-c3ccccc3)cc2c1)N(O)C(=O)c1ccco1` (configuration not stated), the inhibition in assay [1] was 32.9%. Besides, in assay [2], the 50% inhibitory concentration (IC50) stood at 40 nM. Molecule `CC(c1cc2ccccc2s1)N(O)C(N)=O` (configuration not stated) yielded a median effective dose (ED50) in assay [1] of 2.71 mg/kg.

In assay [1], `CCCCc1cc2cc(C(C)N(O)C(C)=O)ccc2o1` (configuration not stated) registered an inhibition of 41.4%. The same molecule yielded a 50% inhibitory concentration (IC50) in assay [2] of 50 nM. `COc1cccc(OC)c1C(=O)N(O)C(C)c1ccc2oc(-c3ccccc3)cc2c1` (configuration not stated): in assay [2], the IC50 stood at 3000 nM. This counts as single-digit micromolar.

Molecule `CCCCCCCCCCc1cc2cc(C(C)N(O)C(=O)CCCC(=O)OC)ccc2o1` (configuration not stated) yielded an inhibition in assay [1] of 37.3%. Also, half-maximal inhibition in assay [2] (IC50) was put at 150 nM. Turning to `CC(=O)OCC(=O)N(O)C(C)c1ccc2oc(-c3ccccc3)cc2c1` (configuration not stated), in assay [1], the inhibition worked out at 18.9%. In assay [2], this molecule returned a half-maximal inhibitory concentration (IC50) of 160 nM.
